Results from ChEMBL document CHEMBL1125136, “Quinolone antibacterial agents substituted at the 7-position with spiroamines. Synthesis and structure-activity relationships” (1990).
Values after ≈ are worked out from the molar mass of the structure shown.

Assays:
Pseudomonas aeruginosa [1] = test: In vivo protective dose was determined against Pseudomonas aeruginosa UI-18. after peroral administration; format: functional; conditions: po, read-out: PD50
Summary of the method: (§1)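 Female Charles River CD-1 mice were given an acute, lethal, systemic infection. A single dose of compound was given at the time of challenge, by the route stated in the line, with 16 animals per dose level. The read-out is the median protective dose (PD50, mg/kg). Per the footnote, values come from 16 animals per test, with a mean variation of ±34%.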

Streptococcus pneumoniae [2] = test: In vivo protective dose was determined against Streptococcus pneumoniae SV-1 after peroral administration; conditions: po, read-out: PD50
Streptococcus pyogenes [3] = test: In vivo protective dose was determined against Streptococcus pyogenes after subcutaneous administration; conditions: sc, read-out: PD50
Klebsiella pneumoniae = test: Evaluated for minimum inhibitory concentration against gram-negative bacteria Klebsiella pneumoniae MGH-2; format: functional
Summary of the method: (§2)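 Broth microdilution MIC by standard technique. Values come from duplicate experiments and are stated as accurate to ±50%.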

Enterococcus faecalis [4] = test: Evaluated for minimum inhibitory concentration against gram-positive bacteria Staphylococcus faecalis MGH-2
Escherichia coli [5] = test: In vivo protective dose for mouse protection assay in Escherichia coli Vogel after peroral administration; format: functional; conditions: po, read-out: PD50; summary of the method: as §1
Pseudomonas = test: Evaluated for minimum inhibitory concentration against gram-negative bacteria Pseudomonas rettgeri H1771; format: functional; summary of the method: as §2
Streptococcus pneumoniae [6] = test: In vivo protective dose was determined against Streptococcus pneumoniae SV-1 after subcutaneous administration; conditions: sc, read-out: PD50
Staphylococcus aureus [7] = test: In vivo protective dose was determined against Staphylococcus aureus VC76. after subcutaneous administration; format: functional; conditions: sc, read-out: PD50; summary of the method: as §1
Escherichia coli [8] = test: Evaluated for minimum inhibitory concentration against gram-negative bacteria Escherichia coli Vogel; format: functional; summary of the method: as §2
Staphylococcus aureus [9] = test: Evaluated for minimum inhibitory concentration against […] bacteria Staphylococcus aureus UC-76; format: functional; summary of the method: as §2
Pseudomonas aeruginosa [10] = test: In vivo protective dose was determined against Pseudomonas aeruginosa UI-18. after subcutaneous administration; format: functional; conditions: sc, read-out: PD50; summary of the method: as §1
Staphylococcus aureus [11] = test: Evaluated for minimum inhibitory concentration against […] bacteria Staphylococcus aureus H228; format: functional; summary of the method: as §2
Enterobacter cloacae = test: Evaluated for minimum inhibitory concentration against gram-negative bacteria Enterobacter cloacae HA 2646; format: functional
Pseudomonas aeruginosa [12] = test: Evaluated for minimum inhibitory concentration against gram-negative bacteria Pseudomonas aeruginosa UI-18; format: functional; summary of the method: as §2
Escherichia coli [13] = test: In vivo protective dose was determined in mouse protection assay in Escherichia coli Vogel after subcutaneous administration; format: functional; conditions: sc, read-out: PD50; summary of the method: as §1
[14] = Evaluated for minimum inhibitory concentration against […] bacteria […] SV-1; format: functional; summary of the method: as §2
Escherichia coli [15] = test: Evaluated for minimum concentration needed to produce linear DNA at an intensity relative to oxolinic acid at 10 mg/mL. by gyrase mediated cleavage of DNA in Escherichia coli 560.; format: functional; conditions: read-out: MIC
Streptococcus pyogenes [16] = test: Evaluated for minimum inhibitory concentration against gram-positive bacteria Streptococcus pyogenes C203
Streptococcus pyogenes [17] = test: In vivo protective dose was determined against Streptococcus pyogenes after peroral administration; conditions: po, read-out: PD50
Staphylococcus aureus [18] = test: In vivo protective dose was determined against Staphylococcus aureus VC76 after peroral administration; format: functional; conditions: po, read-out: PD50; summary of the method: as §1
Pseudomonas aeruginosa [19] = test: Evaluated for minimum inhibitory concentration against gram-negative bacteria Pseudomonas aeruginosa UI-18
Enterococcus faecalis [20] = test: Evaluated for minimum inhibitory concentration against […] bacteria, Staphylococcus faecalis MGH-2; format: functional; summary of the method: as §2
Escherichia coli [21] = test: `Evaluated for minimum concentration needed to produce linear DNA at an intensity relative to oxolinic acid at 10 mg/mL. by gyrase mediated cleavage of DNA in Escherichia coli 560.; format: functional
Summary of the method: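 DNA gyrase isolated from Escherichia coli. The read-out is the minimum drug concentration (μg/mL) that induces gyrase-mediated DNA cleavage, giving linear DNA at an intensity relative to oxolinic acid at 10 mg/mL.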

| Structure (SMILES) | ED50 (Pseudomonas aeruginosa [1]) [mg/kg] | ED50 (Streptococcus pneumoniae [2]) [mg/kg] | ED50 (Streptococcus pyogenes [3]) [mg/kg] | MIC (Klebsiella pneumoniae) [µg/mL] | MIC (Enterococcus faecalis [4]) [µg/mL] | ED50 (Escherichia coli [5]) [mg/kg] | MIC (Pseudomonas) [µg/mL] | ED50 (Streptococcus pneumoniae [6]) [mg/kg] | MIC (Escherichia coli [8]) [µg/mL] | MIC (Staphylococcus aureus [9]) [µg/mL] | ED50 (Pseudomonas aeruginosa [10]) [mg/kg] | MIC (Staphylococcus aureus [11]) [µg/mL] | MIC (Enterobacter cloacae) [µg/mL] | MIC (Pseudomonas aeruginosa [12]) [µg/mL] | ED50 (Escherichia coli [13]) [mg/kg] | MIC [14] [µg/mL] | minimum concentration for gyrase-mediated DNA cleavage (Escherichia coli [15]) [µg/mL] | MIC (Streptococcus pyogenes [16]) [µg/mL] | ED50 (Streptococcus pyogenes [17]) [mg/kg] | also measured |
| --- | --- | --- | --- | --- | --- | --- | --- | --- | --- | --- | --- | --- | --- | --- | --- | --- | --- | --- | --- | --- |
| CC1COc2c(N3CCC4(CCN(C)C4)C3)c(F)cc3c(=O)c(C(=O)O)cn1c23 (stereo not given) | 200 | 63 | 6 | 0.1 (≈ 0.249 µM) | 0.1 (≈ 0.249 µM) | 14 | 0.4 (≈ 0.996 µM) | 11.5 | 0.025 (≈ 0.0623 µM) | 0.006 (≈ 0.0149 µM) | 56 | 0.1 (≈ 0.249 µM) | 0.2 (≈ 0.498 µM) | 0.8 (≈ 1.99 µM) | 4.5 | 0.2 (≈ 0.498 µM) | 1 | 0.1 (≈ 0.249 µM) | 31 | ED50 (Staphylococcus aureus [7]): 2.1 mg/kg; ED50 (Staphylococcus aureus [18]): 12.5 mg/kg |
| CCn1cc(C(=O)O)c(=O)c2cc(F)c(N3CCC4(CCN(C)C4)C3)nc21 (stereo not given) | 200 | 30 | 13 | 0.4 (≈ 1.07 µM) | 0.2 (≈ 0.534 µM) | 11.4 | 1.6 (≈ 4.27 µM) | 16 | 0.1 (≈ 0.267 µM) | 0.025 (≈ 0.0668 µM) | 58 | 0.1 (≈ 0.267 µM) | 0.4 (≈ 1.07 µM) | 1.6 (≈ 4.27 µM) | 4.4 | 0.8 (≈ 2.14 µM) | 10 | 0.4 (≈ 1.07 µM) | 27 | ED50 (Staphylococcus aureus [7]): 3.6 mg/kg; ED50 (Staphylococcus aureus [18]): 8.5 mg/kg |
| CCn1cc(C(=O)O)c(=O)c2cc(F)c(N3CCC4(CCN(C)C4)C3)c(F)c21 (stereo not given) | 140 | 43 | 27 | 0.1 (≈ 0.255 µM) | 0.1 (≈ 0.255 µM) | 8.4 | 0.8 (≈ 2.04 µM) | 11 | 0.006 (≈ 0.0153 µM) | 0.006 (≈ 0.0153 µM) | 70 | 0.1 (≈ 0.255 µM) | 0.1 (≈ 0.255 µM) | 0.8 (≈ 2.04 µM) | 3.4 | 0.4 (≈ 1.02 µM) | 1 | 0.2 (≈ 0.511 µM) | 38 | ED50 (Staphylococcus aureus [7]): 4 mg/kg; ED50 (Staphylococcus aureus [18]): 9 mg/kg |
| CCn1cc(C(=O)O)c(=O)c2c(F)c(F)c(N3CCC4(CCN(C)C4)C3)c(F)c21 (stereo not given) | – | – | – | 1.6 (≈ 3.91 µM) | 1.6 (≈ 3.91 µM) | 22 | 6.3 (≈ 15.4 µM) | – | 0.8 (≈ 1.95 µM) | 0.2 (≈ 0.489 µM) | – | 0.8 (≈ 1.95 µM) | 0.8 (≈ 1.95 µM) | 6.3 (≈ 15.4 µM) | 12.5 | 0.8 (≈ 1.95 µM) | 5 | 1.6 (≈ 3.91 µM) | – | – |
| CCn1cc(C(=O)O)c(=O)c2cc(F)c(N3CCC4(CCNC4)C3)c(F)c21 (stereo not given) | – | – | – | 0.2 (≈ 0.53 µM) | 0.2 (≈ 0.53 µM) | > 100 | 1.6 (≈ 4.24 µM) | – | 0.1 (≈ 0.265 µM) | 0.05 (≈ 0.132 µM) | – | 0.1 (≈ 0.265 µM) | 0.2 (≈ 0.53 µM) | 0.8 (≈ 2.12 µM) | 15 | 0.2 (≈ 0.53 µM) | 2.5 | 0.1 (≈ 0.265 µM) | – | – |
| CN1CCC2(CCN(c3c(F)cc4c(=O)c(C(=O)O)cn(C5CC5)c4c3F)C2)C1 (stereo not given) | – | – | – | 0.1 (≈ 0.248 µM) | 0.1 (≈ 0.248 µM) | 5 | 0.2 (≈ 0.496 µM) | – | 0.05 (≈ 0.124 µM) | 0.013 (≈ 0.0322 µM) | – | 0.25 (≈ 0.62 µM) | 0.05 (≈ 0.124 µM) | – | 2 | 0.05 (≈ 0.124 µM) | 0.5 | 0.05 (≈ 0.124 µM) | – | MIC (Pseudomonas aeruginosa [19]): 0.8 µg/mL (≈ 1.98 µM) |
| CCn1cc(C(=O)O)c(=O)c2cc(F)c(N3CCC4(CCNC4)C3)nc21.Cl (stereo not given) | – | – | – | 3.1 | 1.6 | > 100 | 12.5 | – | 0.8 | 0.4 | – | 3.1 | 0.8 | 0.8 | 28 | 0.8 | 5 | 0.2 | – | – |
| CCN1CCC2(CCN(c3c(F)cc4c(=O)c(C(=O)O)cn(CC)c4c3F)C2)C1 (stereo not given) | > 100 | 68 | 38 | 0.2 (≈ 0.493 µM) | 0.2 (≈ 0.493 µM) | 13 | 1.6 (≈ 3.95 µM) | 43 | 0.2 (≈ 0.493 µM) | 0.1 (≈ 0.247 µM) | 180 | 0.2 (≈ 0.493 µM) | 0.4 (≈ 0.987 µM) | 3.1 (≈ 7.65 µM) | 6 | 0.8 (≈ 1.97 µM) | 5 | 0.4 (≈ 0.987 µM) | 70 | – |
| CCn1cc(C(=O)O)c(=O)c2cc(F)c(N3CCCC4(CCCNC4)C3)c(F)c21 (stereo not given) | – | – | – | 6.3 (≈ 15.5 µM) | – | – | 25 (≈ 61.7 µM) | – | 3.1 (≈ 7.65 µM) | 0.4 (≈ 0.987 µM) | – | 3.1 (≈ 7.65 µM) | 6.3 (≈ 15.5 µM) | 12.5 (≈ 30.8 µM) | – | 6.3 (≈ 15.5 µM) | 7.5 | 3.1 (≈ 7.65 µM) | – | MIC (Enterococcus faecalis [20]): 3.1 µg/mL (≈ 7.65 µM) |
| O=C(O)c1cn(C2CC2)c2c(F)c(N3CCC4(CCCN4)C3)c(F)cc2c1=O (stereo not given) | – | – | – | 0.1 (≈ 0.257 µM) | 0.4 (≈ 1.03 µM) | 4 | 0.8 (≈ 2.05 µM) | – | 0.025 (≈ 0.0642 µM) | 0.4 (≈ 1.03 µM) | – | 0.05 (≈ 0.128 µM) | 0.025 (≈ 0.0642 µM) | 0.2 (≈ 0.514 µM) | 1 | 0.4 (≈ 1.03 µM) | 0.5 | 0.4 (≈ 1.03 µM) | – | – |
| CCN1CCC2(CCN(c3nc4c(cc3F)c(=O)c(C(=O)O)cn4CC)C2)C1 (stereo not given) | – | – | – | 0.4 (≈ 1.03 µM) | 0.8 (≈ 2.06 µM) | 10.3 | 6.3 (≈ 16.2 µM) | – | 0.4 (≈ 1.03 µM) | 0.2 (≈ 0.515 µM) | – | 0.4 (≈ 1.03 µM) | 1.6 (≈ 4.12 µM) | 3.1 (≈ 7.98 µM) | 15 | 1.6 (≈ 4.12 µM) | – | 1.6 (≈ 4.12 µM) | – | MIC (Escherichia coli [21]): 5 µg/mL (≈ 12.9 µM) |
| CCNCC1CCN(c2c(F)cc3c(=O)c(C(=O)O)cn(CC)c3c2F)C1 (stereo not given) [MERAFLOXACIN] | – | – | – | 0.2 (≈ 0.527 µM) | 0.1 (≈ 0.264 µM) | – | 0.4 (≈ 1.05 µM) | – | 0.1 (≈ 0.264 µM) | 0.05 (≈ 0.132 µM) | – | 0.1 (≈ 0.264 µM) | 0.2 (≈ 0.527 µM) | 1.6 (≈ 4.22 µM) | – | 0.1 (≈ 0.264 µM) | 2.5 | 0.1 (≈ 0.264 µM) | – | – |
| O=C(O)c1cn(C2CC2)c2c(F)c(N3CCC4(CCNC4)C3)c(F)cc2c1=O (stereo not given) | – | – | – | 0.4 (≈ 1.03 µM) | 0.4 (≈ 1.03 µM) | > 100 | 0.8 (≈ 2.05 µM) | – | 0.2 (≈ 0.514 µM) | 0.025 (≈ 0.0642 µM) | – | 0.2 (≈ 0.514 µM) | 0.2 (≈ 0.514 µM) | 1.6 (≈ 4.11 µM) | 7 | 0.1 (≈ 0.257 µM) | 0.1 | 0.025 (≈ 0.0642 µM) | – | – |
